{"source": "paper PMC4156448", "about": "(Memórias do Instituto Oswaldo Cruz, 2014)", "key": {"[1]": {"test_system": "human hepatocellular liver carcinoma cell line (HepG2)", "assay": "Cytotoxicity MTT assay, HepG2 cells", "format": "cell-based", "conditions": "24 h, unit only from tested concentrations"}, "[2]": {"test_system": "normal monkey kidney cells (BGM)", "assay": "Cytotoxicity MTT assay, BGM cells", "format": "cell-based", "conditions": "for BGM MLD50: BGM cells, 24 h, MTT, unit only from tested concentrations"}, "[3]": {"test_system": "Plasmodium falciparum W2 clone (chloroquine-resistant)", "assay": "In vitro activity against P. falciparum blood-stage parasites, anti-HRPII test", "format": "cell-based", "conditions": "classified by IC50"}, "[4]": {"test_system": "Plasmodium berghei (NK65)", "assay": "Antimalarial suppressive test against Plasmodium berghei in mice", "format": "in vivo", "conditions": "P. berghei; for Inhibition of parasitaemia at days after parasite inoculation (%) Fifth: day 5; for Inhibition of parasitaemia at days after parasite inoculation (%) Ninth: day 9", "summary_of_the_method": "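Oral 4-day-type suppressive test, run once. P. berghei NK65 (chloroquine-sensitive) blood stages kept at -70 °C and passaged weekly in outbred Swiss mice. Adult female mice (20 ± 2 g) received 1 × 10^5 infected erythrocytes and were randomised into groups of three 24 h later. […] Parasitaemia was read on Giemsa-stained tail-blood smears on days 5 and 9, as inhibition versus untreated mice (100%).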"}, "[5]": {"conditions": "chloroquine 20 mg/kg, listed as chloroquine"}, "[6]": {"conditions": "oral 100 mg/kg for three consecutive days"}}, "data": [{"smiles": "CC1=C(O)C(=O)c2ccccc2C1=O", "note": "[Compound 13, 2-hydroxy-3-methyl-1,4-naphthoquinone]", "values": [{"measurement": "HepG2 MLD50", "setting": "[1]", "value": "5,308.2 ± 8.3 µM"}, {"measurement": "BGM MLD50", "setting": "[2]", "value": "≥ 5,314.1 µM"}]}, {"smiles": "CC(C)=CCC1=C(O)C(=O)c2ccccc2C1=O", "note": "[Compound 10, Lapachol]", "values": [{"measurement": "HepG2 MLD50", "setting": "[1]", "value": "1,491.7 ± 321.4 µM"}, {"measurement": "BGM MLD50", "setting": "[2]", "value": "1,785.1 ± 888.3 µM"}]}, {"smiles": "CC(C)/C=C/C1=C(O)C(=O)c2ccccc2C1=O", "note": "[Compound 12, Iso-lapachol]", "values": [{"measurement": "HepG2 MLD50", "setting": "[1]", "value": "≥ 4,127.6 µM"}, {"measurement": "BGM MLD50", "setting": "[2]", "value": "1,388.9 ± 592.5 µM"}, {"measurement": "difference in cytotoxicity between HepG2 and BGM cells", "setting": "[2]; HepG2 versus BGM", "value": "near two-fold increase"}, {"measurement": "in vitro activity class against P. falciparum", "setting": "[3]", "value": "partially active (those with IC50 values between 5-30 µM were considered partially active)"}]}, {"smiles": "CCN(CC)CCCC(C)Nc1ccnc2cc(Cl)ccc12", "note": "(stereo not shown) [Chloroquine]", "values": [{"measurement": "Activity", "setting": "[4]; chloroquine 20 mg/kg", "value": "Cure"}, {"measurement": "Inhibition of parasitaemia at days after parasite inoculation (%) Fifth", "setting": "[4]; chloroquine 20 mg/kg", "value": 100, "unit": "%"}, {"measurement": "Inhibition of parasitaemia at days after parasite inoculation (%) Ninth", "setting": "[4]; chloroquine 20 mg/kg", "value": 100, "unit": "%"}, {"measurement": "Activity", "setting": "[4]; [5]", "value": "clearing parasitaemia"}, {"measurement": "survival of mice", "setting": "[4]; [5]", "value": "maintaining survival of the mice"}]}, {"smiles": "CC(C)=CC1=C(O)C(=O)c2ccccc2C1=O", "note": "[Compound 11, Nor-lapachol]", "values": [{"measurement": "HepG2 MLD50", "setting": "[1]", "value": "1,698.6 ± 94.8 µM"}, {"measurement": "in vivo activity class", "setting": "[4]; oral 100 mg/kg", "value": "inactive"}, {"measurement": "Inhibition of parasitaemia at days after parasite inoculation (%) Fifth", "setting": "[4]; [6]", "value": 21, "unit": "%"}, {"measurement": "Inhibition of parasitaemia at days after parasite inoculation (%) Ninth", "setting": "[4]; [6]", "value": 21, "unit": "%"}, {"measurement": "BGM MLD50", "setting": "[2]", "value": "1,608.8 ± 221.8 µM"}, {"measurement": "in vitro activity class against P. falciparum", "setting": "[3]", "value": "partially active (those with IC50 values between 5-30 µM were considered partially active)"}]}]}
